According to ChEMBL document CHEMBL3861962 (Eur J Med Chem, 2016):
One block for each compound: values may come before it. Where a SMILES comes first, the peptide text is derived from it. [ ]: non-standard residue; d: D form.

Experiments:
[1] = target: T1, Endothelin receptor type B (Homo sapiens) (UniProt P24530); test: (§1) Antagonist activity at ETB receptor in human BSMC assessed as inhibition of endothelin-1 or 3-mediated Ca2+ mobilization preincubated for 5 mins followed by endothelin-1 or 3 addition by fura-2/AM dye-based spectrofluorimetric method; format: functional
T1 sequence (whole entry): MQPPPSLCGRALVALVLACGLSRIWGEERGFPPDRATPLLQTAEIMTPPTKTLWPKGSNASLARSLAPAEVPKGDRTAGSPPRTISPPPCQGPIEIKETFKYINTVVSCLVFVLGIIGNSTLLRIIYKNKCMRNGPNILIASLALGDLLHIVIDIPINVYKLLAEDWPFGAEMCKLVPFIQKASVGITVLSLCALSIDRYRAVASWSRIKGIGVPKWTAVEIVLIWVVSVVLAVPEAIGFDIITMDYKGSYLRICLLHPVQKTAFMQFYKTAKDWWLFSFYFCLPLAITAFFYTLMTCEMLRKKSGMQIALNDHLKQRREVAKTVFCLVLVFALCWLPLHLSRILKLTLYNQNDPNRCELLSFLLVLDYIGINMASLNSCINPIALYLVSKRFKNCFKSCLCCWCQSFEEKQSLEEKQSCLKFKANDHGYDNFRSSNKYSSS

[2] = target: T2, Endothelin receptor type B (Homo sapiens, UniProt P24530); test: as §1; format: functional
T2 sequence (P24530 whole entry): T1 sequence (whole entry)

Endothelin-1 receptor = target: T3, Endothelin-1 receptor (Homo sapiens, UniProt P25101); test: Antagonist activity at ETA receptor in human SKNMC cells assessed as inhibition of endothelin-1-mediated Ca2+ mobilization by fura-2/AM dye-based spectrofluorimetric method
T3 sequence (P25101 whole entry): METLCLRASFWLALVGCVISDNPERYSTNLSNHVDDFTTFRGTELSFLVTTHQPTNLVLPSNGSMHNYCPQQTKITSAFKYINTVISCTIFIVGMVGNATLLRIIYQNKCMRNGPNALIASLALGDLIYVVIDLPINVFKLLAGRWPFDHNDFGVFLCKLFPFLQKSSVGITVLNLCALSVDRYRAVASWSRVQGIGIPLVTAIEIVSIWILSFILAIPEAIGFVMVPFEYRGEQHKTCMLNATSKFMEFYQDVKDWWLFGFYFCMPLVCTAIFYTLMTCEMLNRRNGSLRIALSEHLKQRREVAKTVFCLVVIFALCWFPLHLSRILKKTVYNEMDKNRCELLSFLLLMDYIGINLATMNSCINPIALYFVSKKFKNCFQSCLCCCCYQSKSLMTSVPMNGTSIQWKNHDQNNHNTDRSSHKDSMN

Cytochrome P450 3A4 [3] = target: T4, Cytochrome P450 3A4 (Homo sapiens, UniProt P08684); test: Drug metabolism assessed as human recombinant CYP3A4-mediated formation of 4-(1-hydroxy-2-methylpropan-2-yl)-N-(6-(2-hydroxyethoxy)-5-(2-hydroxyphenoxy)-2,2'-bipyrimidin-4-yl)benzenesulfonamide at 5 uM in presence of NADPH after 30 mins by LC-MS/MS analysis; format: ADME; settings: recombinant enzyme, 0.5 h
T4 sequence (P08684 whole entry): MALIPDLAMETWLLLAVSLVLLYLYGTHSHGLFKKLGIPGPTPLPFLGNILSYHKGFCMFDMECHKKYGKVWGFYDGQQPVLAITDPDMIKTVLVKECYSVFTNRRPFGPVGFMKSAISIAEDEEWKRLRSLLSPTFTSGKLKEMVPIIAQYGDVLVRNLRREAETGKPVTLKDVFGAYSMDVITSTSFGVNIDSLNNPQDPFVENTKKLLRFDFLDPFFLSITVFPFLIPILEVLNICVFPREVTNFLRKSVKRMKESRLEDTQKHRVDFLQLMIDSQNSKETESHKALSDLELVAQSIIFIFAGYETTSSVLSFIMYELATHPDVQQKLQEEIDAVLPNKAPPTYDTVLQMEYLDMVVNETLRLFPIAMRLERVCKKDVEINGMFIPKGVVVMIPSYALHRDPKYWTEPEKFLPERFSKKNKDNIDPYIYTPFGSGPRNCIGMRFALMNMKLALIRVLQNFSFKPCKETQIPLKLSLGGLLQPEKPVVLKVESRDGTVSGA
Outline: (§2)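 Substrate at 5 μM final in 100 mM potassium phosphate, pH 7.4, incubated with human liver microsomes or baculovirus-expressed recombinant CYP3A4, 2D6 or 2C9. Reaction started with 1 mM NADPH and run 0, 15 and 30 min at 37 °C. Stopped with ice-cold acetonitrile containing labetalol internal standard, then centrifuged. Supernatant analysed by LC-MS/MS on a C18 column at 40 °C. Blank was enzyme without substrate.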

[4] = Drug metabolism in human liver microsomes assessed as formation of 4-(1-hydroxy-2-methylpropan-2-yl)-N-(6-(2-hydroxyethoxy)-5-(2-methoxyphenoxy)-2,2'-bipyrimidin-4-yl)benzenesulfonamide at 5 uM in presence of NADPH after 30 mins by LC-MS/MS analysis; format: ADME; settings: 0.5 h; outline: as §2
Cytochrome P450 2C9 [5] = target: T5, Cytochrome P450 2C9 (Homo sapiens, UniProt P11712); test: Drug metabolism assessed as human recombinant CYP2C9-mediated formation of 4-(1-hydroxy-2-methylpropan-2-yl)-N-(6-(2-hydroxyethoxy)-5-(2-methoxyphenoxy)-2,2'-bipyrimidin-4-yl)benzenesulfonamide at 5 uM in presence of NADPH after 30 mins by LC-MS/MS analysis; format: ADME; settings: recombinant enzyme, 0.5 h; outline: as §2
T5 sequence (P11712 whole entry): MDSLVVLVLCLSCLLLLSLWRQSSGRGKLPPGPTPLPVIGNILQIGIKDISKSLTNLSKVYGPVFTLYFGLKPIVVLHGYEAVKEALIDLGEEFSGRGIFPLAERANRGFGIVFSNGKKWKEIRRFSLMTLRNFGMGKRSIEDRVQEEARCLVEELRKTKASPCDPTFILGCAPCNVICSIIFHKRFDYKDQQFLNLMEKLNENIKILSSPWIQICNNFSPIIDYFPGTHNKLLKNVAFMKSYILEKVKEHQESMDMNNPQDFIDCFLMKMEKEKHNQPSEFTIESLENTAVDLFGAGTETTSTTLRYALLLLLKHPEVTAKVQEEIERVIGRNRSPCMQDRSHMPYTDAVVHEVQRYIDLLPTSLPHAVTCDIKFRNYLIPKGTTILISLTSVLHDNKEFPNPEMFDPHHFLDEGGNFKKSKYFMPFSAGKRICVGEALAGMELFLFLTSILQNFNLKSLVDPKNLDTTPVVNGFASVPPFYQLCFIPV

[6] = Metabolic stability in human liver microsomes assessed as parent compound remaining at 5 uM in presence of NADPH after 30 mins by LC-MS/MS analysis; format: ADME; settings: read-out: Stability
Outline: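 Pooled human liver microsomes in 100 mM potassium phosphate, pH 7.4, with test compound at 5 μM final. Reaction started with 1 mM NADPH (final) and run at 37 °C in a shaking water bath for 0, 15 and 30 min. Stopped with an equal volume of ice-cold acetonitrile containing 0.6 μM labetalol as internal standard. Protein was spun out and the supernatant analysed by LC-MS/MS. Blank had no compound.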

Cytochrome P450 3A4 [7] = target: T4, Cytochrome P450 3A4; test: Drug metabolism assessed as human recombinant CYP3A4-mediated formation of 4-(1-hydroxy-2-methylpropan-2-yl)-N-(6-(2-hydroxyethoxy)-5-(2-methoxyphenoxy)-2,2'-bipyrimidin-4-yl)benzenesulfonamide at 5 uM in presence of NADPH after 30 mins by LC-MS/MS analysis; format: ADME; settings: recombinant enzyme, 0.5 h; outline: as §2
[8] = Drug metabolism in human liver microsomes assessed as formation of 4-(1-hydroxy-2-methylpropan-2-yl)-N-(6-(2-hydroxyethoxy)-5-(2-hydroxyphenoxy)-2,2'-bipyrimidin-4-yl)benzenesulfonamide at 5 uM in presence of NADPH after 30 mins by LC-MS/MS analysis; format: ADME; settings: 0.5 h; outline: as §2
Cytochrome P450 3A4 [9] = target: T4, Cytochrome P450 3A4; test: Drug metabolism assessed as human recombinant CYP3A4-mediated metabolite formation by measuring parent compound remaining at 5 uM in presence of NADPH after 30 mins by LC-MS/MS analysis; format: ADME; settings: recombinant enzyme, 0.5 h; outline: as §2
[10] = Retention time of the compound; format: physicochemical
Cytochrome P450 2D6 = Cytochrome P450 2D6 (Homo sapiens, UniProt P10635); test: Drug metabolism assessed as human recombinant CYP2D6-mediated metabolite formation by measuring parent compound remaining at 5 uM in presence of NADPH after 30 mins by LC-MS/MS analysis; format: ADME; settings: recombinant enzyme, 0.5 h; outline: as §2
Sequence of Cytochrome P450 2D6 (P10635 whole entry): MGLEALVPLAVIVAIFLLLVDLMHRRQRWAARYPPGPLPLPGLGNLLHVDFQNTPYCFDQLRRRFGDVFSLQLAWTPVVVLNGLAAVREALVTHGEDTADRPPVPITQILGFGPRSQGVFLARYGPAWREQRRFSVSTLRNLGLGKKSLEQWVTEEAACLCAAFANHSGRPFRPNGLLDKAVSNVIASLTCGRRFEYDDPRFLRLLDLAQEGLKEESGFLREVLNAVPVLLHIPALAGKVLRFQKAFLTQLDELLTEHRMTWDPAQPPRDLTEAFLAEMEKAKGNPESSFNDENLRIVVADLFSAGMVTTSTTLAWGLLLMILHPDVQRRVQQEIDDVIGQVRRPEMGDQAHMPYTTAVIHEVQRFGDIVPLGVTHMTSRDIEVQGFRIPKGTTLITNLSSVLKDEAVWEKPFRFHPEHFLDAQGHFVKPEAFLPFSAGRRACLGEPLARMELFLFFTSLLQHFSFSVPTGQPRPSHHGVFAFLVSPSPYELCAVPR

Cytochrome P450 2C9 [11] = target: T5, Cytochrome P450 2C9; test: Drug metabolism assessed as human recombinant CYP2C9-mediated metabolite formation by measuring parent compound remaining at 5 uM in presence of NADPH after 30 mins by LC-MS/MS analysis; format: ADME; settings: recombinant enzyme, 0.5 h; outline: as §2
[12] = Cytotoxicity against CHOK1 cells assessed as decrease in cell viability after 24 hrs by MTT assay; format: toxicity, cell-based, Cricetulus griseus; settings: Chinese hamster, CHO-K1 cells
Outline: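 CHO-k1 cells grown in phenol-red-free DMEM/F-12 with 10% FBS, seeded at 20,000 cells/well and allowed to attach overnight. Exposure was 24 h to 0.1–200 μM, with DMSO as vehicle control. MTT at 1 mg/mL for 3 h at 37 °C, formazan dissolved in DMSO, absorbance read at 570 nm. Data given as % OD of vehicle control; IC50 taken from dose–response curve fits.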

Cytochrome P450 3A4 [13] = target: T4, Cytochrome P450 3A4; test: Drug metabolism assessed as human recombinant CYP3A4-mediated formation of 4-tert-butyl-N-(6-(2-hydroxyethoxy)-5-(2-hydroxyphenoxy)-2,2'-bipyrimidin-4-yl)benzenesulfonamide at 5 uM in presence of NADPH after 30 mins by LC-MS/MS analysis; format: ADME; settings: recombinant enzyme, 0.5 h; outline: as §2
[14] = Drug metabolism in human liver microsomes assessed as formation of 4-tert-butyl-N-(6-(2-hydroxyethoxy)-5-(2-hydroxyphenoxy)-2,2'-bipyrimidin-4-yl)benzenesulfonamide at 5 uM in presence of NADPH after 30 mins by LC-MS/MS analysis; format: ADME; settings: 0.5 h; outline: as §2
Cytochrome P450 2C9 [15] = target: T5, Cytochrome P450 2C9; test: Drug level assessed as human recombinant CYP2C9-mediated compound formation treated with bosentan at 5 uM in presence of NADPH after 30 mins by LC-MS/MS analysis; format: ADME; settings: recombinant enzyme, 0.5 h; outline: as §2
[16] = Drug level in human liver microsomes treated with bosentan at 5 uM in presence of NADPH after 30 mins by LC-MS/MS analysis; format: ADME; settings: 0.5 h; outline: as §2
Cytochrome P450 3A4 [17] = target: T4, Cytochrome P450 3A4; test: Drug level assessed as human recombinant CYP3A4-mediated compound formation treated with bosentan at 5 uM in presence of NADPH after 30 mins by LC-MS/MS analysis; format: ADME; settings: recombinant enzyme, 0.5 h; outline: as §2
Cytochrome P450 2C9 [18] = target: T5, Cytochrome P450 2C9; test: Drug level assessed as human recombinant CYP2C9-mediated compound formation treated with 4-(tert-Butyl)-N-(6-ethoxy-5-(2-methoxyphenoxy)-[2,2'-bipyrimidin]-4-yl)benzenesulfonamide at 5 uM in presence of NADPH after 30 mins by LC-MS/MS analysis; format: ADME; settings: recombinant enzyme, 0.5 h; outline: as §2
[19] = Drug level in human liver microsomes treated with 4-(tert-Butyl)-N-(6-ethoxy-5-(2-methoxyphenoxy)-[2,2'-bipyrimidin]-4-yl)benzenesulfonamide at 5 uM in presence of NADPH after 30 mins by LC-MS/MS analysis; format: ADME; settings: 0.5 h; outline: as §2
Cytochrome P450 3A4 [20] = target: T4, Cytochrome P450 3A4; test: Drug level assessed as human recombinant CYP3A4-mediated compound formation treated with 4-(tert-Butyl)-N-(6-ethoxy-5-(2-methoxyphenoxy)-[2,2'-bipyrimidin]-4-yl)benzenesulfonamide at 5 uM in presence of NADPH after 30 mins by LC-MS/MS analysis; format: ADME; settings: recombinant enzyme, 0.5 h; outline: as §2

Compound: CCCC[C@@H](NC(=O)[C@@H](Cc1cn(C(=O)OC)c2ccccc12)NC(=O)[C@H](CC(C)(C)C)NC(=O)N1[C@H](C)CCC[C@@H]1C)C(=O)O
Kb [1]: 0.5 nM
IC50 [2]: 0.41 nM

Compound: CC(C)C[C@@H]1NC(=O)[C@@H](C(C)C)NC(=O)[C@@H]2CCCN2C(=O)[C@@H](CC(=O)O)NC(=O)[C@@H](Cc2c[nH]c3ccccc23)NC1=O [BQ-123] (cyclo(L[dW][dD]P[dV]))
IC50 (Endothelin-1 receptor): 0.62 nM

Compound: COc1ccccc1Oc1c(NS(=O)(=O)c2ccc(C(C)(C)C)cc2)nc(-c2ncccn2)nc1OCCO [BOSENTAN]
Drug metabolism (Cytochrome P450 3A4 [3]): Metabolite_Detected
Drug metabolism [4]: Metabolite_Detected
Drug metabolism (Cytochrome P450 2C9 [5]): Metabolite_Detected
remaining at 0.5 h, 5 µM [6]: 91.6%
Drug metabolism (Cytochrome P450 3A4 [7]): Metabolite_Detected
Drug metabolism [8]: Metabolite_Detected
Stability (Cytochrome P450 3A4 [9]): 20.9%
Retention_time [10]: 5.1 min
Stability (Cytochrome P450 2D6): > 99%
Stability (Cytochrome P450 2C9 [11]): 75.8%
IC50 at 24 h [12]: 196000 nM
Drug metabolism (Cytochrome P450 3A4 [13]): Metabolite_Detected
Drug metabolism [14]: Metabolite_Detected

The next lines start with the values.

Retention_time [10]: 3.79 min
Drug metabolism (Cytochrome P450 2C9 [15]): Metabolite_Detected
Drug metabolism [16]: Metabolite_Detected
Drug metabolism (Cytochrome P450 3A4 [17]): Metabolite_Detected
Compound: COc1ccccc1Oc1c(NS(=O)(=O)c2ccc(C(C)(C)CO)cc2)nc(-c2ncccn2)nc1OCCO

Retention_time [10]: 4.99 min
Drug metabolism (Cytochrome P450 2C9 [18]): Metabolite_Detected
Drug metabolism [19]: Metabolite_Detected
Drug metabolism (Cytochrome P450 3A4 [20]): Metabolite_Detected
Compound: CCOc1nc(-c2ncccn2)nc(NS(=O)(=O)c2ccc(C(C)(C)CO)cc2)c1Oc1ccccc1OC
